Published values of several laboratories.
Each line is one published result; the experiments were not run side by side. pEC50, pIC50: −log10 of the molar value.
Read-out: cell growth or viability

O=C(Nc1ccc(-c2ccc3ncn(Cc4ccccc4)c(=O)c3c2)cn1)C1CCC1  pIC50 (NCI-H1975; CCK-8; 72 h): < 5.00
CCCCCCCCCCCCCCCCCCOc1ccccc1CC(=O)OCC[N+]1(C)CCOCC1  inhibition (NCI-H322M; SRB; 10 µM): 20.2%
O=C(Nc1ccc(-c2ccc3ncn(Cc4ccccc4)c(=O)c3c2)cn1)c1ccco1  pIC50 (NCI-H1975; CCK-8; 72 h): < 5.00
CCCCNC(=O)Nc1nc2cc(-c3ccc4ncn(Cc5ccccc5)c(=O)c4c3)ccc2s1  pIC50 (NCI-H1975; MTT; 72 h): 5.12
C[C@H](Nc1ccc2c(c1)OCCn1cc(N3C(=O)OC[C@H]3C(F)F)nc1-2)C(N)=O  pEC50 (KPL4; ATP luminescence; 5 days): 7.13
O=C(Nc1ccc(F)cc1)Nc1nc2cc(-c3ccc4ncn(CC5CC5)c(=O)c4c3)ccc2s1  pIC50 (NCI-H1975; MTT; 72 h): 5.95
CCCCCCCCCCCCCCCCCCOc1ccc(CC(=O)OCCC[N+](C)(C)C)cc1  inhibition (NCI-H322M; SRB; 10 µM): 9.97%
CCCCn1cnc2ccc(-c3ccc(NC(=O)NCc4ccccc4)nc3)cc2c1=O  pIC50 (NCI-H1975; CCK-8; 72 h): 6.54
NCCC(=O)Nc1ccccc1/N=c1\cc(-c2ccc3nc(N)oc3c2)oc2ccc(O)cc12  inhibition (NCI-H1975; CCK-8; 1 µM): 7.56%
CCCn1cnc2ccc(-c3ccc(NC(=O)CC)nc3)cc2c1=O  pIC50 (NCI-H1975; CCK-8; 72 h): 5.97
O=C(Nc1ccc(Br)cc1)Nc1nc2cc(-c3ccc4ncn(Cc5ccccc5)c(=O)c4c3)ccc2s1  pIC50 (NCI-H1975; MTT; 72 h): < 4.70
NCCC(=O)Nc1ccccc1/N=c1\cc(-c2ccc3nc(N)oc3c2)oc2ccccc12  inhibition (NCI-H1975; CCK-8; 1 µM): 43.6%
COc1ccc(C(=O)Nc2nc3cc(-c4ccc5ncn(Cc6ccccc6)c(=O)c5c4)ccc3s2)cc1  pIC50 (NCI-H1975; MTT; 72 h): < 4.70
Nc1ccccc1/N=c1\cc(-c2ccc3c(c2)OCO3)oc2ccccc12  inhibition (NCI-H1975; CCK-8; 1 µM): 2.1%
CCCCCCCCCCCCCCCCCCOc1cccc(CC(=O)OCC[N+]2(C)CCOCC2)c1  inhibition (NCI-H322M; SRB; 10 µM): 1.47%
CCCCn1cnc2ccc(-c3ccc(NC(=O)Nc4ccc(F)cc4)nc3)cc2c1=O  pIC50 (NCI-H1975; CCK-8; 72 h): 5.85
C[C@H](N)C(=O)Nc1ccccc1/N=c1\cc(-c2ccc3c(c2)OCCO3)oc2cc(F)ccc12  inhibition (NCI-H1975; CCK-8; 1 µM): -0.65%
CCCCCCCCCCCCCCCCCCOc1ccccc1CC(=O)OCCC[N+](C)(C)C  inhibition (NCI-H322M; SRB; 10 µM): 15.7%
COc1cccc(NC(=O)Nc2nc3cc(-c4ccc5ncn(CC(=O)N6CCOCC6)c(=O)c5c4)ccc3s2)c1  pIC50 (NCI-H1975; MTT; 72 h): < 4.70
CCCCC(=O)Nc1ccc(-c2cnc3ccn(CCC)c(=O)c3c2)cn1  pIC50 (NCI-H1975; CCK-8; 72 h): 5.92
NCCCC(=O)Nc1ccccc1/N=c1\cc(-c2ccc3c(c2)OCO3)oc2ccccc12  inhibition (NCI-H1975; CCK-8; 1 µM): 1.32%
Cc1nc(NC(=O)N2CCC[C@H]2C(N)=O)sc1-c1ccnc(C(C)(C)C(F)(F)F)c1  pEC50 (KPL4; ATP luminescence; 5 days): 5.92
CCCCC(=O)Nc1ccc(-c2ccc3ncn(CC)c(=O)c3c2)cn1  pIC50 (NCI-H1975; CCK-8; 72 h): 6.60
Cc1nc(Nc2ncc(C(=O)Nc3c(C)cccc3Cl)s2)cc(N2CC[C@H](O)C2)n1  inhibition (KARPAS-422; ATP luminescence; 10 µM; 72 h): 91%
C[C@H](N)C(=O)Nc1ccccc1/N=c1\cc(-c2ccc3c(c2)OCO3)oc2ccccc12  inhibition (NCI-H1975; CCK-8; 1 µM): 1.32%
O=C(Nc1cccc(C(F)(F)F)c1)Nc1nc2cc(-c3ccc4ncn(CCN5CCOCC5)c(=O)c4c3)ccc2s1  pIC50 (NCI-H1975; MTT; 72 h): 5.83
CCCCC(=O)Nc1ccc(-c2ccc3ncn(CCF)c(=O)c3c2)cn1  pIC50 (NCI-H1975; CCK-8; 72 h): 6.72
CCCCCCCCCCCCCCCCCCOc1cccc(CC(=O)OCC[N+](C)(C)C)c1  inhibition (NCI-H322M; SRB; 10 µM): 0.32%
CC(=O)O[C@H]1C(=O)[C@@]2(C)[C@H]([C@H](OC(=O)c3ccccc3)[C@]3(O)C[C@H](OC(=O)[C@H](O)[C@@H](NC(=O)c4ccccc4)c4ccccc4)C(C)=C1C3(C)C)[C@]1(OC(C)=O)CO[C@@H]1C[C@@H]2O  pIC50 (NCI-H1975; MTT; 72 h): 7.14
COc1ccc2/c(=N/c3ccccc3NC(=O)[C@@H](N)CO)cc(-c3ccc4c(c3)OCCO4)oc2c1  inhibition (NCI-H1975; CCK-8; 1 µM): 1.06%
CCCCCCCCCCCCCCCCCCOc1ccccc1CC(=O)OCC[N+](CC)(CC)CC  inhibition (NCI-H322M; SRB; 10 µM): 29.4%
O=C(Nc1ccc(F)cc1)Nc1nc2cc(-c3ccc4ncn(Cc5ccccc5)c(=O)c4c3)ccc2s1  pIC50 (NCI-H1975; MTT; 72 h): 5.63
NCCC(=O)Nc1ccccc1/N=c1\cc(-c2ccc3nc(N)oc3c2)oc2ccc(F)cc12  inhibition (NCI-H1975; CCK-8; 1 µM): 63.7%
